Data as given in ChEMBL document CHEMBL1153324, “Potent inhibitors of Huntingtin protein aggregation in a cell-based assay” (Bioorg Med Chem Lett, 2009).

What follows are compounds tested against T1, Huntingtin (Homo sapiens, UniProt P42858) (assay: Inhibition of Huntingtin protein aggregation by cell based assay). Conditions: not given; call rule not given here.
In short: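 Stable transfectants express mutant huntingtin fused to mCFP from a tet-regulatable gene. Cells are seeded in 96-well format and treated with compound for 72 h. Controls are 2 μg/mL doxycycline and 0.1% DMSO (no dox). Aggregation is scored as the presence and magnitude of fluorescent intracellular inclusions (% cells with aggregates, aggregates per cell), and an IC50 is derived.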

T1 sequence (P42858 whole entry, the tested form may be a part): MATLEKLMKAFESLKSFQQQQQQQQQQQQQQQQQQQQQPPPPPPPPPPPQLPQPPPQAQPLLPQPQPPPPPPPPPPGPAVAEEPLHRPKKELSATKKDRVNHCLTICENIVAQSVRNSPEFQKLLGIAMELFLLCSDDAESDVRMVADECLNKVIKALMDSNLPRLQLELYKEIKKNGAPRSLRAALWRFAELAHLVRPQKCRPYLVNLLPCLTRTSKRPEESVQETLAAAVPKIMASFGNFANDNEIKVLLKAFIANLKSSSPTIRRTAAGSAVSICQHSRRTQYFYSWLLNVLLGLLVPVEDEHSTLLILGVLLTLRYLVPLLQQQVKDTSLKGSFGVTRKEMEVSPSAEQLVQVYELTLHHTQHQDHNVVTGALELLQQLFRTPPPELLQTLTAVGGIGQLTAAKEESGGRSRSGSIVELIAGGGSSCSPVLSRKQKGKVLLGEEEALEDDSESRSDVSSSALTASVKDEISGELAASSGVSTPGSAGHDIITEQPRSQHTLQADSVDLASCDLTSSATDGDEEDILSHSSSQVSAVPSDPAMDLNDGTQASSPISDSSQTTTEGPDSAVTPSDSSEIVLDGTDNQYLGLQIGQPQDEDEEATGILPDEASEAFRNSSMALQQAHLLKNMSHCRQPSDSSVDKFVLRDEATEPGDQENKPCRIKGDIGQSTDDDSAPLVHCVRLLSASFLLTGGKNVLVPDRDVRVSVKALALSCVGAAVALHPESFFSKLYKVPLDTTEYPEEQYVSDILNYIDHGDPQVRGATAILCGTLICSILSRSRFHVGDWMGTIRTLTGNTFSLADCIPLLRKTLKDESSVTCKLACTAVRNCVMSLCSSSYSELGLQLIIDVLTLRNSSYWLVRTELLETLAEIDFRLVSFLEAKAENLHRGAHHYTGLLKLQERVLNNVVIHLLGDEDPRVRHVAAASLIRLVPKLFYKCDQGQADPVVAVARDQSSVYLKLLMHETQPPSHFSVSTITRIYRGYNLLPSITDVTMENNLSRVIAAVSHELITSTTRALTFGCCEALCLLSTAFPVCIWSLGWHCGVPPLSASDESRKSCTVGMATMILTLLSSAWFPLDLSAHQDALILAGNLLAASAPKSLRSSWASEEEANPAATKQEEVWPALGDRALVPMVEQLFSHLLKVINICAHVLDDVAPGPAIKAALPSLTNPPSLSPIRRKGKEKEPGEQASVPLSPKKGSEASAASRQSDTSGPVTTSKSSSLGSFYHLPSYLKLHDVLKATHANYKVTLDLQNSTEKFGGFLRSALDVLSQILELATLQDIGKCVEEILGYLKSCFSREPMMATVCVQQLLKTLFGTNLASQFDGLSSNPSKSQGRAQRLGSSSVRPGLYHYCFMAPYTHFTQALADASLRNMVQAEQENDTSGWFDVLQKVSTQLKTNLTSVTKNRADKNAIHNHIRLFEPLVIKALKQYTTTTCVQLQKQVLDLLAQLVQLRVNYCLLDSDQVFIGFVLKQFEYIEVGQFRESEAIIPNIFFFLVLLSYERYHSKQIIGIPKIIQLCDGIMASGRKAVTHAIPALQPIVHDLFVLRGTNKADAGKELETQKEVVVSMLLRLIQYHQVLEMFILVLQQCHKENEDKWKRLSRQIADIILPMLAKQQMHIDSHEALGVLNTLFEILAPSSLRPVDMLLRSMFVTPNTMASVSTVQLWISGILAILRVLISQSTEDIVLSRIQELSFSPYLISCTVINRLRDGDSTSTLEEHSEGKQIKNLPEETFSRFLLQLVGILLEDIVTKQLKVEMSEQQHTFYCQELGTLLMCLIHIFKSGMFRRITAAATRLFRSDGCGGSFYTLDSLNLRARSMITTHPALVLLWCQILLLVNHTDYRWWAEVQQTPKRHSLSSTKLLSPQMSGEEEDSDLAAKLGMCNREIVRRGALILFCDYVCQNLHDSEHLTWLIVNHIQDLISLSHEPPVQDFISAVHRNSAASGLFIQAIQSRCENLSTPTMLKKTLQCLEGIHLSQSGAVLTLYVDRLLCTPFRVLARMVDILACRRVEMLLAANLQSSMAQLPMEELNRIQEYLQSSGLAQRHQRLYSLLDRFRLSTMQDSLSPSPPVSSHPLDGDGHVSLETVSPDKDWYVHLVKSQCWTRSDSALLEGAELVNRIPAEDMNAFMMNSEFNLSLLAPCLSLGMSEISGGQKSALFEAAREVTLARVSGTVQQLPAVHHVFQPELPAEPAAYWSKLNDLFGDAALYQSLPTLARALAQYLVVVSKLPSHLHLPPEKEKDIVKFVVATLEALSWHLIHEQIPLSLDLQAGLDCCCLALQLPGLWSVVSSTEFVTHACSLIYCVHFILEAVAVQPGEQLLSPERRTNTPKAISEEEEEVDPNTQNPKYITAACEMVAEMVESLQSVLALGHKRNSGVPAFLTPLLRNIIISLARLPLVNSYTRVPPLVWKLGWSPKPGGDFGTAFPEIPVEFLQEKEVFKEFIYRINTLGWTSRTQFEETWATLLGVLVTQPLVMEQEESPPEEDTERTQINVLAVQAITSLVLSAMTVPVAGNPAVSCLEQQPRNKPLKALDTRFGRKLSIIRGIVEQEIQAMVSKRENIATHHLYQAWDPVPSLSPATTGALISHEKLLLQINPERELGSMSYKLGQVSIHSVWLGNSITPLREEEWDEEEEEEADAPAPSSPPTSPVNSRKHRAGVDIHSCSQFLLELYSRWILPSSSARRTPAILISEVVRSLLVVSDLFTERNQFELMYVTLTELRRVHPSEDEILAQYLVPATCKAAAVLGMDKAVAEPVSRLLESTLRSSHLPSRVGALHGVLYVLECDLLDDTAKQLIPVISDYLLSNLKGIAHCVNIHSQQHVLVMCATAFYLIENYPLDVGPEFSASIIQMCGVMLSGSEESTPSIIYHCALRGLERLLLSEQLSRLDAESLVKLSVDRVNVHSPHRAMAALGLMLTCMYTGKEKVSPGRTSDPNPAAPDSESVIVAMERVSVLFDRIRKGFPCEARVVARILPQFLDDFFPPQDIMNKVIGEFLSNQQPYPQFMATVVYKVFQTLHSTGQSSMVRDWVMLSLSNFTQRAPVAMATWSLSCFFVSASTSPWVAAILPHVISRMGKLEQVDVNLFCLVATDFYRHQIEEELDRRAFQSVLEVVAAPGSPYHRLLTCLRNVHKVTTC

Q: With Clc1ccc(CCNc2ncnc3ccc(Br)cc23)cc1 as the compound, how does the IC50 read?
A: Not Active

Q: Brc1ccc2ncnc(N3CCN(Cc4ccc5c(c4)OCO5)CC3)c2c1 was tested. Which IC50 did it give?
A: Not Active

Q: With Clc1ccc2ncnc(NCCc3ccc(Oc4ccccc4)cc3)c2c1 as the compound, how does the IC50 read?
A: Not Active

Q: Clc1ccc2ncnc(NCCc3ccc(OC4CCCC4)cc3)c2c1 was tested. Which IC50 did it give?
A: Not Active

Q: How did the IC50 turn out when Clc1ccc2ncnc(NCCc3ccc(OCc4ccccc4)cc3)c2c1 was run?
A: Not Active

Q: For Fc1ccc2ncnc(NCCc3ccc(Cl)cc3)c2c1, which IC50 is on record?
A: Not Active

Q: For Nc1ccc2ncnc(NCCc3ccc(Oc4ccccc4)cc3)c2c1, which IC50 is on record?
A: Not Active

Same assay, conditions: read-out: IC50

Q: How did the IC50 turn out when C=CCNc1ncnc2ccc(Br)cc12 was run?
A: 5.36 µM

Q: How did the IC50 turn out when CCN1CCN(c2ncnc3ccccc23)CC1 was run?
A: > 10 µM

Q: With CN1CCN(c2ncnc3ccc(F)cc23)CC1 as the compound, how does the IC50 read?
A: > 10 µM

Q: How did the IC50 turn out when c1ccc2c(N3CCN(Cc4ccc5c(c4)OCO5)CC3)ncnc2c1 was run?
A: > 10 µM

Q: With Clc1ccc(CCNc2ncnc3ccc(Cl)cc23)cc1 as the compound, how does the IC50 read?
A: 3.44 µM

Q: CCCNc1ncnc2ccc(Br)cc12 was tested. Which IC50 did it give?
A: 8.13 µM

Q: How did the IC50 turn out when CN1CCN(c2ncnc3ccc(Cl)cc23)CC1 was run?
A: > 10 µM

Q: Oc1ccc(CCNc2ncnc3ccccc23)cc1 was tested. Which IC50 did it give?
A: > 15.8 µM

Q: Fc1ccc2ncnc(N3CCN(Cc4ccc5c(c4)OCO5)CC3)c2c1 was tested. Which IC50 did it give?
A: > 10 µM

Q: For CCN1CCN(c2ncnc3ccc(Br)cc23)CC1, which IC50 is on record?
A: 2.21 µM

Q: With CN1CCN(c2ncnc3ccc(Br)cc23)CC1 as the compound, how does the IC50 read?
A: 1.31 µM

Q: Brc1ccc2ncnc(NCc3ccccc3)c2c1 was tested. Which IC50 did it give?
A: 6.13 µM

Q: Which IC50 does the source give for CN1CCN(c2ncnc3ccccc23)CC1 here?
A: > 10 µM

Q: Which IC50 does the source give for CCN1CCN(c2ncnc3ccc(Cl)cc23)CC1 here?
A: 3.63 µM

Q: With Clc1ccc(CCNc2ncnc3ccccc23)cc1 as the compound, how does the IC50 read?
A: 10.5 µM

Q: How did the IC50 turn out when Oc1ccc(CCNc2ncnc3ccc(Cl)cc23)cc1 was run?
A: 0.71 µM

Q: Which IC50 does the source give for Clc1ccc2ncnc(N3CCN(Cc4ccc5c(c4)OCO5)CC3)c2c1 here?
A: 1.07 µM

Q: How did the IC50 turn out when Oc1ccc(CCNc2ncnc3ccc(Br)cc23)cc1 was run?
A: 1.11 µM

Q: For Oc1ccc(CCNc2ncnc3ccc(F)cc23)cc1, which IC50 is on record?
A: 6.38 µM

Q: With CCN1CCN(c2ncnc3ccc(F)cc23)CC1 as the compound, how does the IC50 read?
A: 5.26 µM

Q: With Brc1ccc2ncnc(N3CCNCC3)c2c1 as the compound, how does the IC50 read?
A: 2.74 µM

Q: How did the IC50 turn out when CCOC(=O)COc1ccc(CCNc2ncnc3ccc(Cl)cc23)cc1 was run?
A: 4.48 µM

The compounds below were run against T1, Huntingtin (assay: Inhibition of Huntingtin protein aggregation by yeast based assay). Conditions: not given.

Q: How did the EC50 turn out when C=CCNc1ncnc2ccc(Br)cc12 was run?
A: 50 µM

Q: Which EC50 does the source give for CCCNc1ncnc2ccc(Br)cc12 here?
A: 50 µM

Q: Which EC50 does the source give for Brc1ccc2ncnc(NCc3ccccc3)c2c1 here?
A: 50 µM
